ChEMBL document CHEMBL1144694, “Identification of 4-(4-aminopiperidin-1-yl)-7H-pyrrolo[2,3-d]pyrimidines as selective inhibitors of protein kinase B through fragment elaboration” (J Med Chem, 2008)

Legend:
[1] = target: RAC-beta serine/threonine-protein kinase (Homo sapiens, UniProt P31751); experiment: Inhibition of PKBbeta recombinant by radiometric filter binding assay
[2] = Inhibition of recombinant catalytic subunit PKA by radiometric filter binding assay
[3] = Growth inhibition of human PC3M cells by SRB assay; type: functional, cell-based; conditions: PC-3M
[4] = test system: Mus musculus; experiment: Clearance in BALB/c mouse plasma at 25 mg/kg, iv; type: ADME, organism-based; parameters: dose 25 mg/kg, route intravenous; conditions: in vivo
Outline: (§1)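 Female BALB/c mice dosed at 25 mg kg^-1 intravenously or orally, compound in 10% DMSO 0.1% Tween-20 in saline. Plasma concentrations measured over time to derive T1/2, Tmax, Cmax, AUC, Vss and plasma clearance.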

[5] = AUC in BALB/c mouse at 25 mg/kg, po; type: ADME, organism-based; parameters: dose 25 mg/kg, route oral; conditions: plasma; outline: as §1
[6] = Half life in BALB/c mouse at 25 mg/kg, po; type: ADME, organism-based; parameters: dose 25 mg/kg, route oral; conditions: in vivo; outline: as §1
[7] = test system: Plasma; experiment: Drug level in BALB/c mouse plasma at 25 mg/kg, po; type: ADME, organism-based; parameters: dose 25 mg/kg, route oral; conditions: in vivo; outline: as §1
[8] = Cmax in BALB/c mouse at 25 mg/kg, po; type: ADME, organism-based; parameters: dose 25 mg/kg, route oral; conditions: in vivo; outline: as §1
[9] = Metabolic stability in BALB/c mouse liver microsomes at 10 uM after 30 mins; type: ADME, Microsome; conditions: read-out: Stability
Outline: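 Incubated at 10 µM for 30 min in mouse liver microsomes competent for phase I and phase II metabolism. Parent remaining quantified by LC-MS/MS, with metabolite identification.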

[10] = Growth inhibition of human U87MG cells by SRB assay; type: functional, cell-based, U-87MG ATCC; conditions: U-87 MG
[11] = test system: Mus musculus; experiment: Volume of distribution at steady state in BALB/c mouse at 25 mg/kg, iv; type: ADME, organism-based; parameters: dose 25 mg/kg, route intravenous; conditions: in vivo; outline: as §1
[12] = Tmax in BALB/c mouse at 25 mg/kg, po; type: ADME, organism-based; parameters: dose 25 mg/kg, route oral; conditions: in vivo; outline: as §1
[13] = Metabolic stability in human liver microsomes at 10 uM after 30 mins; type: ADME, Microsome; conditions: read-out: Stability
Outline: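 Human liver microsomes with cofactors for phase I metabolism, compound at 10 µM for 30 min. Percent parent remaining measured by LC-MS/MS.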

[14] = Oral bioavailability in BALB/c mouse at 25 mg/kg; type: ADME, organism-based; conditions: in vivo
[15] = Tmax in BALB/c mouse at 25 mg/kg, iv; type: ADME, organism-based; parameters: dose 25 mg/kg, route intravenous; conditions: in vivo; outline: as §1
[16] = Cmax in BALB/c mouse at 25 mg/kg, iv; type: ADME, organism-based; parameters: dose 25 mg/kg, route intravenous; conditions: in vivo; outline: as §1
[17] = test system: Mus musculus; experiment: Half life in BALB/c mouse at 25 mg/kg, iv; type: ADME, organism-based; parameters: dose 25 mg/kg, route intravenous; conditions: in vivo; outline: as §1
[18] = AUC in BALB/c mouse at 25 mg/kg, iv; type: ADME, organism-based; parameters: dose 25 mg/kg, route intravenous; conditions: plasma; outline: as §1
[19] = target: T1, Ribosomal protein S6 kinase beta-1 (Homo sapiens, UniProt P23443); experiment: Inhibition of p70S6K by radiometric filter binding assay
Outline: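 IC50 for p70S6K kinase activity measured in a radiometric filter binding assay.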
Target sequence in this assay (P23443 whole entry): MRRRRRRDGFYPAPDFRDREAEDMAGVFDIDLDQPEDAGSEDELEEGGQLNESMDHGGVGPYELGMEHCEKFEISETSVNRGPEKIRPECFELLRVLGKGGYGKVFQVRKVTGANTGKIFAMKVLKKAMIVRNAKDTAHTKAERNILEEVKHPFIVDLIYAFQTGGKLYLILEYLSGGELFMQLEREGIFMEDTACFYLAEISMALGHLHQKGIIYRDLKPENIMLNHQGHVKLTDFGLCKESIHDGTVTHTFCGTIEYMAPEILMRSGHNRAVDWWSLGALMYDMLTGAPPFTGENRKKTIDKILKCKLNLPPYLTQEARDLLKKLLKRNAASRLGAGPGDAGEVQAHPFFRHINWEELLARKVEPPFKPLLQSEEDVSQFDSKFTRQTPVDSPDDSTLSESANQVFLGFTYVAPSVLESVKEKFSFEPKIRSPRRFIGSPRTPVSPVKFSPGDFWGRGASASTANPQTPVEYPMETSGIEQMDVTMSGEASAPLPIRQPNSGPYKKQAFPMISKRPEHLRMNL

[20] = target: Proto-oncogene tyrosine-protein kinase Src (Homo sapiens) (UniProt P12931); experiment: Inhibition of SRC at 1 uM
Chain of Proto-oncogene tyrosine-protein kinase Src (Homo sapiens) (P12931 2-536 limits assumed): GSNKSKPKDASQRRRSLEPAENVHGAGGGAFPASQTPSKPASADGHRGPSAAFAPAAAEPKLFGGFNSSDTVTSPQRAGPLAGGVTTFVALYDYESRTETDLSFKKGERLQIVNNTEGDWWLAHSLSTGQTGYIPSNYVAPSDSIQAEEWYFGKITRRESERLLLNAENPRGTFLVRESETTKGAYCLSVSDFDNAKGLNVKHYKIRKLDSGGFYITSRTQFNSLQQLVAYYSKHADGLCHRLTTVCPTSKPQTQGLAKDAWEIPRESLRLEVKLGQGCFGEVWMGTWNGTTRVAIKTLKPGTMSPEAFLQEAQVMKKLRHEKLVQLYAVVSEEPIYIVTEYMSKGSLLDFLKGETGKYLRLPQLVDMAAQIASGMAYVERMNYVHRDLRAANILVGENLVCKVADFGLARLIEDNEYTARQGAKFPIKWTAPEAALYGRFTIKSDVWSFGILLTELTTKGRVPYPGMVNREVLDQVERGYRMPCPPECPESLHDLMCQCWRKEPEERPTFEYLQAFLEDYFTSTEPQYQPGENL
Outline: (§2)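 Screen against a panel of 21 kinases, percent inhibition at 1 µM compound.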

[21] = Inhibition of PKC at 1 uM; outline: as §2
[22] = target: Receptor-type tyrosine-protein kinase FLT3 (Homo sapiens) (UniProt P36888); experiment: Inhibition of FLT3 at 1 uM; outline: as §2
Chain of Receptor-type tyrosine-protein kinase FLT3 (Homo sapiens) (P36888 whole entry): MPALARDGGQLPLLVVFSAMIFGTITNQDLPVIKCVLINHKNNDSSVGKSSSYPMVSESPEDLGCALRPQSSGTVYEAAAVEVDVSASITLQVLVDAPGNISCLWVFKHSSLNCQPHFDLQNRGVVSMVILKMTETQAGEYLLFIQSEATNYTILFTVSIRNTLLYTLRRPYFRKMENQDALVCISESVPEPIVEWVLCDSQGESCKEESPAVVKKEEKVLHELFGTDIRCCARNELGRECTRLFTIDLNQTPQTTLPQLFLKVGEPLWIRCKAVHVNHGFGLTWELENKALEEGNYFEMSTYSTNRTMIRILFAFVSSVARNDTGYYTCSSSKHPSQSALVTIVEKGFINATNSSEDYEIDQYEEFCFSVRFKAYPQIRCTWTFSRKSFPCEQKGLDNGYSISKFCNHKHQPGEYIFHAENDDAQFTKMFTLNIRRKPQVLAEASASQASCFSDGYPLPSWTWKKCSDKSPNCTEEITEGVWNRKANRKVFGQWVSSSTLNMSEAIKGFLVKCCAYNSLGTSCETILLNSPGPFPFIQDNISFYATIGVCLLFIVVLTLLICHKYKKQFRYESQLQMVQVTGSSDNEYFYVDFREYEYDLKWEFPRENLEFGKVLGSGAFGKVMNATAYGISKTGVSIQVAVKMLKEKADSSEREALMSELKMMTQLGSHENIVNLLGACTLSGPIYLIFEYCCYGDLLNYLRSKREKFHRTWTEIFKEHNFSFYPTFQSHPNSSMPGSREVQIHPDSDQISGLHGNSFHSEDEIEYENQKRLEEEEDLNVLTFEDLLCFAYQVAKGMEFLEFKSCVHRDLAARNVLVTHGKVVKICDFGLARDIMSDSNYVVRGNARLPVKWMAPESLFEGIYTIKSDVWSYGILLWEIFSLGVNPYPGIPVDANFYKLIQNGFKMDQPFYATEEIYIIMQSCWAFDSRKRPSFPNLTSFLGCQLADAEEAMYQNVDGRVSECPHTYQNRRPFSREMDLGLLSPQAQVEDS

[23] = target: Serine/threonine-protein kinase Chk2 (Homo sapiens) (UniProt O96017); experiment: Inhibition of CHK2 at 1 uM; outline: as §2
Chain of Serine/threonine-protein kinase Chk2 (Homo sapiens) (O96017 whole entry): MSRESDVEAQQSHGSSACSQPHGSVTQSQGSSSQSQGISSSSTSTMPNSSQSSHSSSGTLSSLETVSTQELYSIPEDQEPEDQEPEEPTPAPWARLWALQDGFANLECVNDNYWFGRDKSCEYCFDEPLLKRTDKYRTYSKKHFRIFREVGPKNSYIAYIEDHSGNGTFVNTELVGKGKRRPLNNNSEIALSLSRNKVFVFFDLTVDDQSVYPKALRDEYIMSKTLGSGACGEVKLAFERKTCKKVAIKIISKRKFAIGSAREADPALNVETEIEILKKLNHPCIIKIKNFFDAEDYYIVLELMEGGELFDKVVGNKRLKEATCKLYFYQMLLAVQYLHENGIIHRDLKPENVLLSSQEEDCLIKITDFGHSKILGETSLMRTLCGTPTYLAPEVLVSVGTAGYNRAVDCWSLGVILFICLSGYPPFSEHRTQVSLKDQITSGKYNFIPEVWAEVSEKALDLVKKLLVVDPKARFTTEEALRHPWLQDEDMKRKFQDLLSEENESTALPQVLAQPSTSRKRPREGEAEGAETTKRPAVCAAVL

[24] = target: Ribosomal protein S6 kinase alpha-2 (Homo sapiens) (UniProt Q15349); experiment: Inhibition of RSK2 at 1 uM; outline: as §2
Chain of Ribosomal protein S6 kinase alpha-2 (Homo sapiens) (Q15349 whole entry): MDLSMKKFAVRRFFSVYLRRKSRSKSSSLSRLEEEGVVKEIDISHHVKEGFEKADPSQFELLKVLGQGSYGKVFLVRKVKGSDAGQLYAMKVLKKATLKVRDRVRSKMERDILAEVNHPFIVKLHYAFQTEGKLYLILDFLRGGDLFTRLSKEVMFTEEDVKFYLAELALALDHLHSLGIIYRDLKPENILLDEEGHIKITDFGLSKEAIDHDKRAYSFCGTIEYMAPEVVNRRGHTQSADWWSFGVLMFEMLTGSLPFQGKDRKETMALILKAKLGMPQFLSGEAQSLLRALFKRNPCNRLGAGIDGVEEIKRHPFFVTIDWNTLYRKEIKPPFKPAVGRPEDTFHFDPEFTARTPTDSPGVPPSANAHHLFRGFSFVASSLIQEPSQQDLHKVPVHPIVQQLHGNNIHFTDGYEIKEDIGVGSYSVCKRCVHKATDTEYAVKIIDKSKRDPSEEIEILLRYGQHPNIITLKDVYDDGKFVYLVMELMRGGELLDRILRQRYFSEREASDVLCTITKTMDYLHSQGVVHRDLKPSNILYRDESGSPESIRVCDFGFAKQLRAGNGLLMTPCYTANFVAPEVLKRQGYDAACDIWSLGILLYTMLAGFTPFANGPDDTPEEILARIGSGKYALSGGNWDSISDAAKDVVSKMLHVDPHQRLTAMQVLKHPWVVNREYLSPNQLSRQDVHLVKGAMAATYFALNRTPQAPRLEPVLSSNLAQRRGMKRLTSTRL

[25] = target: Rho-associated protein kinase 2 (Homo sapiens) (UniProt O75116); experiment: Inhibition of ROCK2 at 1 uM; outline: as §2
[26] = target: T2, Serine/threonine-protein kinase Chk1 (Homo sapiens) (UniProt O14757); experiment: Inhibition of CHK1 at 1 uM; outline: as §2
T2 sequence (whole entry): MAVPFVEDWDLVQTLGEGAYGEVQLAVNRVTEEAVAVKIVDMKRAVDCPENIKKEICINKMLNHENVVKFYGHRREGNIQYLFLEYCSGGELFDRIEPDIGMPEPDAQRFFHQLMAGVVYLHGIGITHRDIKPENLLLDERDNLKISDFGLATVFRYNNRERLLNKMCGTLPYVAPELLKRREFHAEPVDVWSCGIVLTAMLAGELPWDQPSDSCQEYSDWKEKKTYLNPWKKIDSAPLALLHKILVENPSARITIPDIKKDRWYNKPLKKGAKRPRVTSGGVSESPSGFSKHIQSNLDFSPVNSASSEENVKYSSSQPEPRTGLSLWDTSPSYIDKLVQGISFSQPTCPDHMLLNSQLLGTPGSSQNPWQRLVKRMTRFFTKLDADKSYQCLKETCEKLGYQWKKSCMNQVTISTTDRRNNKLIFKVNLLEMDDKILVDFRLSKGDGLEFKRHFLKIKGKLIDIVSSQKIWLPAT

[27] = target: T1, Ribosomal protein S6 kinase beta-1; experiment: Inhibition of p70S6K at 1 uM; outline: as §2
Target sequence in this assay (P23443 whole entry, looked up): as the sequence (P23443 whole entry) above

[28] = Selectivity for PKBbeta over PKA

Chain of RAC-beta serine/threonine-protein kinase (P31751 whole entry): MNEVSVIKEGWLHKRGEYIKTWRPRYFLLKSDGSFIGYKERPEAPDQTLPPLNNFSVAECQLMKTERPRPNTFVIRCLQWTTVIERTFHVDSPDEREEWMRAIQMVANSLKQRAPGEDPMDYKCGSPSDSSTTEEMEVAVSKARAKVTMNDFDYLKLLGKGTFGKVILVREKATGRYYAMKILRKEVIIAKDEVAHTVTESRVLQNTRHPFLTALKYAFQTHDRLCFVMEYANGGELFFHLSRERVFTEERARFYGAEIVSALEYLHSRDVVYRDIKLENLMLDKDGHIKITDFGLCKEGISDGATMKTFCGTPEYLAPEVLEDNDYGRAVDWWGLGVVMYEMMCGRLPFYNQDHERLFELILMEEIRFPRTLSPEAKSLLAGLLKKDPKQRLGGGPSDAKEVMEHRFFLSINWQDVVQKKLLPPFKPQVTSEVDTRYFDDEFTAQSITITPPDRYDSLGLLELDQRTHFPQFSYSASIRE

NCC1CCN(c2ncnc3[nH]ncc23)CC1
IC50 [1]: 0.92 µM
IC50 [2]: 2.4 µM
IC50 [3]: > 50 µM

Cc1nc2ncnc(N3CCC(N)CC3)c2[nH]1
IC50 [1]: 110 µM

O=S(=O)(NCCNC/C=C/c1ccc(Br)cc1)c1cccc2cnccc12
IC50 [2]: 5.3 µM
IC50 [3]: 18 µM

c1nc(N2CCCCC2)c2nc[nH]c2n1
IC50 [1]: 59 µM

NC1(Cc2ccc(Cl)cc2)CCN(c2ncnc3[nH]ccc23)CC1
clearance [4]: 0.325 L/h
AUC [5]: 0.392 µM·h
half-life [6]: 34.2 min
concentration [7]: 432 nM
Cmax [8]: 432 nM
remaining at 0.5 h, 10 µM [9]: 87%
IC50 [10]: 5 µM
Vdss [11]: 0.25 L
Tmax [12]: 30 min
remaining at 0.5 h, 10 µM [13]: 79%
bioavailability [14]: 8.5%
Tmax [15]: 4.98 min
Cmax [16]: 6360 nM
IC50 [3]: 12 µM
t1/2 [17]: 57 min
AUC [18]: 4.62 µM·h
IC50 [19]: 0.12 µM

NCC1(c2ccc(Cl)cc2)CCN(c2ncnc3[nH]ccc23)CC1
inhibition [20]: > 60%
inhibition [21]: > 60%
inhibition [22]: > 60%
IC50 [10]: 0.52 µM
inhibition [23]: > 60%
inhibition [24]: > 60%
inhibition [25]: > 60%
IC50 [1]: 0.008 µM
IC50 [2]: 0.005 µM
IC50 [3]: 1 µM
inhibition [26]: > 60%
inhibition [27]: > 60%

NC1CCN(c2ncnc3[nH]ncc23)CC1
IC50 [1]: 0.83 µM
IC50 [2]: 7.3 µM
IC50 [3]: 38 µM

NC(c1ccc(Cl)cc1)C1CCN(c2ncnc3[nH]cnc23)CC1 (stereo not given)
IC50 [1]: 0.071 µM
IC50 [2]: 0.027 µM
IC50 [3]: 23 µM

NC(c1ccccc1)C1CCN(c2ncnc3[nH]ccc23)CC1 (stereo not given)
IC50 [1]: 0.246 µM
IC50 [2]: 0.726 µM
IC50 [3]: 38 µM

NC1(c2ccc(Cl)cc2)CCN(c2ncnc3[nH]ccc23)CC1
IC50 [10]: 4.7 µM
IC50 [1]: 0.007 µM
IC50 [2]: 0.015 µM
IC50 [3]: 8 µM

NCC1CCN(c2ncnc3[nH]cnc23)CC1
IC50 [1]: 0.29 µM
IC50 [2]: 0.89 µM
IC50 [3]: > 50 µM

NC(c1ccc(Cl)cc1)C1CCN(c2ncnc3[nH]ccc23)CC1 (stereo not given)
IC50 [10]: 6 µM
IC50 [1]: 0.025 µM
IC50 [2]: 0.054 µM
IC50 [3]: 7.4 µM

NC(c1ccc(Cl)cc1)C1CCN(c2ccnc3[nH]ccc23)CC1 (stereo not given)
IC50 [10]: 3.5 µM
IC50 [1]: 0.012 µM
IC50 [2]: 0.003 µM
IC50 [3]: 5.3 µM

NCC1CCN(c2ncnc3[nH]ccc23)CC1
IC50 [1]: 0.77 µM
IC50 [2]: 0.46 µM
IC50 [3]: 32 µM

NCC1(Cc2ccc(Cl)cc2)CCN(c2ncnc3[nH]ccc23)CC1
IC50 [10]: 4.3 µM
IC50 [1]: 0.005 µM
IC50 [2]: 0.009 µM
IC50 [3]: 15 µM

NC(=O)C1CCN(c2ncnc3[nH]cnc23)CC1
IC50 [1]: 41 µM

NCC1(Cc2ccc(Cl)cc2)CCN(c2ncnc3[nH]cnc23)CC1
IC50 [1]: 0.003 µM
IC50 [2]: 0.007 µM
IC50 [3]: 20 µM

NC1CCN(c2ccnc3[nH]ccc23)CC1
IC50 [1]: 0.88 µM
IC50 [2]: 1.93 µM
IC50 [3]: 31 µM

NC1(Cc2ccc(Cl)cc2)CCN(c2ncnc3[nH]cnc23)CC1
Selectivity ratio [28]: 11
IC50 [1]: 0.025 µM
IC50 [2]: 0.286 µM
IC50 [3]: > 50 µM

NC1(c2ccc(Cl)cc2)CCN(c2ncnc3[nH]cnc23)CC1
IC50 [1]: 0.007 µM
IC50 [2]: 0.023 µM
IC50 [3]: > 50 µM

NC1CCN(c2ncnc3[nH]ccc23)CC1
IC50 [1]: 0.18 µM
IC50 [2]: 1.55 µM
IC50 [3]: 48 µM

NCC1(c2ccc(Cl)cc2)CCN(c2ncnc3[nH]cnc23)CC1
IC50 [1]: 0.016 µM
IC50 [2]: 0.003 µM
IC50 [3]: 5.7 µM

NCC1(c2ccc(Cl)cc2)CCN(c2ccnc3[nH]ccc23)CC1
IC50 [1]: 0.025 µM
IC50 [2]: 0.003 µM
IC50 [3]: 16 µM
